Test results as given in ChEMBL document CHEMBL1949620, “Cyclolinopeptide derivatives modify methotrexate-induced suppression of the humoral immune response in mice” (Eur J Med Chem, 2011).
Calls of active or inactive are those of the source. The calls are words filed in the database; no cut-off is given here. Peptide text beside a SMILES is read from it.

Experiments:
Type in all cases: functional, cell-based
Splenocyte [1] = assay: Immunoregulatory activity against methotrexate-induced decrease of humoral immune response in SRBC primed BALB/c mouse splenocytes assessed as increase of antibody forming cells at […] after 4 days
Summary of the method: (§1)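 Female BALB/c mice, 12 weeks old, primed i.p. with 0.2 ml of 1% SRBC. Splenocytes taken 4 days later and cultured at 5×10⁶/ml in RPMI 1640 with 10% FCS, glutamine, pyruvate, 2-mercaptoethanol and antibiotics, plus 0.05 ml of 0.005% SRBC. Peptides (in Cremophor/ethanol, diluted in RPMI) added at culture start; MTX (0.25, 0.5 or 1.0 mM) added at 24 h. After 4 days, AFC counted by agar-gel local haemolysis; Student's t-test.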

Splenocyte [2] = assay: Immunostimulatory activity in SRBC primed BALB/c mouse splenocytes assessed as humoral immune response by measuring increase of antibody forming cells at 0.25 to 1 mM after 4 days; details: 1 to 10 ug/ml, in the assay text read “at 1 to 10 ug/ml” for “at 0.25 to 1 mM”; summary of the method: as §1
Splenocyte [3] = assay: Immunoregulatory activity against methotrexate-induced decrease of humoral immune response in SRBC primed BALB/c mouse splenocytes assessed as increase of antibody forming cells at 1 ug/ml after 4 days; summary of the method: as §1
Splenocyte [4] = assay: Immunostimulatory activity in SRBC primed BALB/c mouse splenocytes assessed as humoral immune response by measuring increase of antibody forming cells at 1 ug/ml after 4 days
Summary of the method: (§2)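 Splenocytes from female BALB/c mice (12 weeks old) primed i.p. with 0.2 ml of 1% SRBC and harvested after 4 days. Cells cultured at 5×10⁶/ml in RPMI 1640 with 10% FCS and supplements, with 0.05 ml of 0.005% SRBC antigen. Peptide (Cremophor/ethanol stock diluted in RPMI) added at initiation, no MTX. Antibody-forming cells counted by local haemolysis in agar after 4 days; Student's t-test.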

Splenocyte [5] = assay: Immunostimulatory activity in SRBC primed BALB/c mouse splenocytes assessed as humoral immune response by measuring increase of antibody forming cells after 4 days; summary of the method: as §2
Splenocyte [6] = assay: Immunostimulatory activity in SRBC primed BALB/c mouse splenocytes assessed as humoral immune response by measuring inhibition of antibody forming cells at 10 ug/ml after 4 days; summary of the method: as §2
Splenocyte [7] = assay: Immunoregulatory activity against methotrexate-induced decrease of humoral immune response in SRBC primed BALB/c mouse splenocytes assessed as increase of antibody forming cells at 10 ug/ml after 4 days; summary of the method: as §1
Splenocyte [8] = assay: Immunoregulatory activity against methotrexate-induced decrease of humoral immune response in SRBC primed BALB/c mouse splenocytes assessed as increase of antibody forming cells at 0.1 ug/ml after 4 days; summary of the method: as §1

CC[C@H](C)[C@H](NC(=O)[C@@H](NC(=O)[C@H](CC(C)C)NC(=O)[C@H](Cc1ccccc1)N1CCN(C(=O)[C@@H]2CCCN2C(=O)[C@@H]2CCCN2C(=O)[C@@H](NC(=O)[C@@H](N)CC(C)C)C(C)C)[C@@H](Cc2ccccc2)C1=O)[C@@H](C)CC)C(=O)O
inhibition (Splenocyte [1]): Active
Activity (Splenocyte [2]): inactive

CC[C@H](C)[C@@H]1NC(=O)[C@H](CC(C)C)NC(=O)[C@H](Cc2ccccc2)NC(=O)[C@H](Cc2ccccc2)NC(=O)[C@@H]2CCCN2C(=O)[C@@H]2CCCN2C(=O)[C@H](C(C)C)NC(=O)[C@H](CC(C)C)NC(=O)[C@H]([C@@H](C)CC)NC1=O (cyclo(FFLIILVPP))
inhibition (Splenocyte [3]): Active
Activity (Splenocyte [4]): inactive
Activity (Splenocyte [5]): Dose-dependent effect
inhibition (Splenocyte [6]): Active
increase of antibody forming cells (Splenocyte [7]): Active
inhibition (Splenocyte [8]): Active

CC[C@H](C)[C@H](NC(=O)[C@@H](NC(=O)[C@H](CC(C)C)NC(=O)[C@@H](Cc1ccccc1)N1CCN(C(=O)[C@@H]2CCCN2C(=O)[C@@H]2CCCN2C(=O)[C@@H](NC(=O)[C@@H](N)CC(C)C)C(C)C)[C@H](Cc2ccccc2)C1=O)[C@@H](C)CC)C(=O)O
increase of antibody forming cells (Splenocyte [7]): Active
Activity (Splenocyte [2]): Active

CC[C@H](C)[C@@H]1NC(=O)[C@H](CC(C)C)NC(=O)[C@@H](Cc2ccccc2)N2CCN(C(=O)[C@@H]3CCCN3C(=O)[C@@H]3CCCN3C(=O)[C@H](C(C)C)NC(=O)[C@H](CC(C)C)NC(=O)[C@H]([C@@H](C)CC)NC1=O)[C@H](Cc1ccccc1)C2=O
inhibition (Splenocyte [3]): Active
increase of antibody forming cells (Splenocyte [7]): Active

CC[C@H](C)[C@@H]1NC(=O)[C@H](CC(C)C)NC(=O)[C@H](Cc2ccccc2)N2CCN(C(=O)[C@@H]3CCCN3C(=O)[C@@H]3CCCN3C(=O)[C@H](C(C)C)NC(=O)[C@H](CC(C)C)NC(=O)[C@H]([C@@H](C)CC)NC1=O)[C@@H](Cc1ccccc1)C2=O
inhibition (Splenocyte [6]): Active
increase of antibody forming cells (Splenocyte [7]): Active

H-LVPPFFLII-OH
increase of antibody forming cells (Splenocyte [7]): Active
Activity (Splenocyte [2]): inactive
